Reference: ChEMBL document CHEMBL4219037, “Modified biphenyl Hsp90 C-terminal inhibitors for the treatment of cancer” (Bioorg Med Chem Lett, 2017)
The source made the active and inactive calls. The calls are words filed in the database; no cut-off is given here.

Assays:
MCF7 = assay: Antiproliferative activity against human MCF7 cells after 72 hrs by MTS assay; type: functional, cell-based; conditions: MCF7, 72 h
Summary of the method: (§1)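 Cells kept in Advanced DMEM/F12 at 37 °C, 5% CO2, humidified. Seeded at 3000 cells/well, left 24 h, then given compound or vehicle in DMSO (1% DMSO final) at varying concentrations for 72 h. Viable cells read by MTS/PMS proliferation kit. Vehicle wells set to 100% proliferation. IC50 as mean ± SD of at least three separate experiments run in triplicate.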

[1] = target: T1, Heat shock protein HSP90 (Homo sapiens) (UniProt P07900+P08238); assay: Inhibition of […] HSP90 in human MCF7 cells assessed as reduction in HSP90 expression at 4.49 to 44.95 uM after 24 hrs by Western blot analysis relative to control; type: cell-based
SK-BR-3 = assay: Antiproliferative activity against human SKBR3 cells after 72 hrs by MTS assay; type: functional, cell-based; conditions: SK-BR-3, 72 h; summary of the method: as §1
[2] = Antiproliferative activity against human LNCaP-LN3 cells after 72 hrs by MTS assay; type: functional, cell-based; conditions: LNCaP-LN3, 72 h; summary of the method: as §1
[3] = target: T1, Heat shock protein HSP90 (Homo sapiens); assay: Inhibition of C-terminal HSP90 in human MCF7 cells assessed as degradation of cRAF at 4.49 to 44.95 uM after 24 hrs by Western blot analysis relative to control; type: cell-based
[4] = Antiproliferative activity against human PC3MM2 cells after 72 hrs by MTS assay; type: functional, cell-based; conditions: PC3MM2, 72 h; summary of the method: as §1
[5] = target: T1, Heat shock protein HSP90 (Homo sapiens); assay: Inhibition of C-terminal HSP90 in human MCF7 cells assessed as degradation of HER2 at 4.49 to 44.95 uM after 24 hrs by Western blot analysis relative to control; type: cell-based
[6] = target: T1, Heat shock protein HSP90 (Homo sapiens); assay: Inhibition of C-terminal HSP90 in human MCF7 cells assessed as degradation of cyclin D1 at 4.49 to 44.95 uM after 24 hrs by Western blot analysis relative to control; type: cell-based
[7] = target: T1, Heat shock protein HSP90 (Homo sapiens); assay: Inhibition of C-terminal HSP90 in human MCF7 cells assessed as degradation of cRAF at 2.945 to 29.45 uM after 24 hrs by Western blot analysis relative to control; type: cell-based
[8] = target: T1, Heat shock protein HSP90 (Homo sapiens); assay: Inhibition of […] HSP90 in human MCF7 cells assessed as reduction in HSP90 expression at 2.945 to 29.45 uM after 24 hrs by Western blot analysis relative to control; type: cell-based
[9] = target: T1, Heat shock protein HSP90 (Homo sapiens); assay: Inhibition of C-terminal HSP90 in human MCF7 cells assessed as degradation of cyclin D1 at 2.945 to 29.45 uM after 24 hrs by Western blot analysis relative to control; type: cell-based
[10] = target: T1, Heat shock protein HSP90 (Homo sapiens); assay: Inhibition of C-terminal HSP90 in human MCF7 cells assessed as degradation of HER2 at 2.945 to 29.45 uM after 24 hrs by Western blot analysis relative to control; type: cell-based

Row | Compound | IC50 (MCF7) | inhibition [1] | IC50 (SK-BR-3) | IC50 [2] | inhibition [3] | IC50 [4] | inhibition [5] | inhibition [6] | inhibition [7] | inhibition [8] | inhibition [9] | inhibition [10]
1 | COc1cccc(-c2cc(C(=O)NCCc3ccc(O[C@@H]4OC(C)(C)[C@H](OC)[C@@H](O)[C@H]4O)c(C)c3-c3cccc(F)c3)ccc2OC)c1 | 8.99 µM | inactive | 43.5 µM | 25.1 µM | Active | > 50 µM | Active | Active |  |  |  | 
2 | COc1cccc(-c2cc(C(=O)NCCc3c(OC)cc(O[C@@H]4OC(C)(C)[C@H](OC)[C@@H](O)[C@H]4O)cc3-c3cccc(F)c3)ccc2OC)c1 | 44.7 µM |  | 49.4 µM | 8.09 µM |  | 10.6 µM |  |  |  |  |  | 
3 | COc1cccc(-c2cc(C(=O)NCCc3ccc(OC4CCN(C)CC4)cc3-c3cccc(F)c3)ccc2OC)c1 | 15.4 µM |  | 23.7 µM | 22.5 µM |  | 5.49 µM |  |  |  |  |  | 
4 | COc1cccc(-c2cc(C(=O)NCCc3cc(C)c(OC4CCN(C)CC4)cc3-c3cccc(F)c3)ccc2OC)c1 | 9.14 µM |  | 7.81 µM | 20.8 µM |  | 13.9 µM |  |  |  |  |  | 
5 | CC(C)=CCc1cc(C(=O)NCCc2ccc(OC3CCN(C)CC3)c(O)c2-c2cccc(F)c2)ccc1O | 1.45 µM |  | 3.25 µM | 23.1 µM |  | 42.3 µM |  |  |  |  |  | 
6 | COc1cccc(-c2cc(C(=O)NCCc3c(OC)cc(OC4CCN(C)CC4)cc3-c3cccc(F)c3)ccc2OC)c1 | 8.71 µM |  | 5.72 µM | > 100 µM |  | 32.1 µM |  |  |  |  |  | 
7 | CO[C@@H]1[C@@H](O)[C@@H](O)[C@H](Oc2ccc(CCNC(C)=O)c(-c3cccc(F)c3)c2)OC1(C)C [CEMDOMESPIB] | > 500 µM |  | > 500 µM | > 500 µM |  | > 500 µM |  |  |  |  |  | 
8 | COc1cccc(-c2cc(C(=O)NCCc3ccc(OC4CCN(C)CC4)c(N)c3-c3cccc(F)c3)ccc2OC)c1 | 11.3 µM |  | 15.3 µM | 22.4 µM |  | 18.9 µM |  |  |  |  |  | 
9 | COc1cccc(-c2cc(C(=O)NCCc3c(O)cc(OC4CCN(C)CC4)cc3-c3cccc(F)c3)ccc2OC)c1 | 12.2 µM |  | 15.7 µM | 44.8 µM |  | > 50 µM |  |  |  |  |  | 
10 | CC(C)=CCc1cc(C(=O)NCCc2cc(C)c(OC3CCN(C)CC3)cc2-c2cccc(F)c2)ccc1O | 35.6 µM |  | 15.2 µM | > 100 µM |  | > 100 µM |  |  |  |  |  | 
11 | COc1cccc(-c2cc(C(=O)NCCc3ccc(O[C@@H]4OC(C)(C)[C@H](OC)[C@@H](O)[C@H]4O)cc3-c3cccc(F)c3)ccc2OC)c1 | > 50 µM |  | > 50 µM | 15.9 µM |  | > 50 µM |  |  |  |  |  | 
12 | CC(C)=CCc1cc(C(=O)NCCc2c(O)cc(OC3CCN(C)CC3)cc2-c2cccc(F)c2)ccc1O | 5.89 µM |  | 7.59 µM | 22.8 µM |  | 1.32 µM |  |  | Active | inactive | Active | Active
13 | COc1cccc(-c2cc(C(=O)NCCc3c(O)cc(O[C@@H]4OC(C)(C)[C@H](OC)[C@@H](O)[C@H]4O)cc3-c3cccc(F)c3)ccc2OC)c1 | 23.8 µM |  | 23.5 µM | > 50 µM |  | > 50 µM |  |  |  |  |  | 
14 | COc1cc(OC2CCN(C)CC2)cc(-c2cccc(F)c2)c1CCNC(=O)c1ccc(O)c(CC=C(C)C)c1 | 7.86 µM |  | 8.16 µM | > 100 µM |  | 1.84 µM |  |  |  |  |  | 
15 | COc1cccc(-c2cc(C(=O)NCCc3cc(C)c(O[C@@H]4OC(C)(C)[C@H](OC)[C@@H](O)[C@H]4O)cc3-c3cccc(F)c3)ccc2OC)c1 | > 50 µM |  | 43.9 µM | > 100 µM |  | > 100 µM |  |  |  |  |  | 
16 | COc1cccc(-c2cc(C(=O)NCCc3ccc(OC4CCN(C)CC4)c(C)c3-c3cccc(F)c3)ccc2OC)c1 | 17.8 µM |  | 21.3 µM | > 50 µM |  | > 50 µM |  |  |  |  |  | 
17 | COc1cccc(-c2cc(C(=O)NCCc3ccc(OC4CCN(C)CC4)c(O)c3-c3cccc(F)c3)ccc2OC)c1 | 11.3 µM |  | 9.29 µM | 22.4 µM |  | 8.61 µM |  |  |  |  |  | 
